Reference: ChEMBL document CHEMBL3351619 (J Med Chem, 2014)
Active and inactive are the calls of the source. The calls are words filed in the database; no cut-off is given here.

Key:
[1] = target: T1, 5-hydroxytryptamine receptor 1A (Homo sapiens, UniProt P08908); assay: Displacement of [3H]-8-OH-DPAT from human 5-HT1A expressed in CHO-K1 cells after 120 mins by scintillation spectrometry; format: cell-based
T1 sequence (P08908 whole entry): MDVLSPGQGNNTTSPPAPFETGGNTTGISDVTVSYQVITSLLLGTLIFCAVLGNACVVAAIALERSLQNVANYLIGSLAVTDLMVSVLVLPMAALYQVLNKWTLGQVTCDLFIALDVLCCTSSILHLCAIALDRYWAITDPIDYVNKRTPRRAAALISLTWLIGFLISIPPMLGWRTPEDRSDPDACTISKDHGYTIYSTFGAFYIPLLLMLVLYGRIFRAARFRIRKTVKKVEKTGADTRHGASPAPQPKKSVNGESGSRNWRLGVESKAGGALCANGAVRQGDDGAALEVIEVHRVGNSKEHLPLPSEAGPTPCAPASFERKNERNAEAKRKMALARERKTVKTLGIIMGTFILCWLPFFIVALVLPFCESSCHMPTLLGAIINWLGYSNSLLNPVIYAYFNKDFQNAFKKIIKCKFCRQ
How it was run: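 Competitive radioligand binding on membranes from transfected cells expressing human 5-HT1A receptor, with [3H]-8-OH-DPAT as the radioligand. Affinity is given as Ki, the mean of two to four experiments, each run in triplicate.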

[2] = target: T2, 5-hydroxytryptamine receptor 7 (Homo sapiens, UniProt P34969); assay: Displacement of [3H]LSD from human 5-HT7 expressed in HEK-293 cells after 120 mins by scintillation spectrometry; format: cell-based, HEK293
How it was run: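 Competition binding on membranes of CHO-K1 or HEK-293 cells transfected with human 5-HT7 receptor, radioligand [3H]LSD; 5-CT as reference. Two to four experiments, each in triplicate; Ki reported as mean.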

Mus musculus [3] = assay: Effect on core body temperature in C57BL/6J mouse at 0.3 to 1 mg/kg, ip administered as single dose; format: functional, organism-based
How it was run: (§1)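 C57BL/6J mice (male and female, 8−12 weeks), single ip doses in 0.9% saline vehicle, start 9:00 h. Rectal probe core temperature taken at baseline just before injection, at 15 and 30 min, then every 30 min to 2 h. For antagonism, test drug given 30 min before 8-OH-DPAT (0.3 mg/kg ip).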

[4] = target: T2, 5-hydroxytryptamine receptor 7; assay: Antagonist activity at human 5-HT7 expressed in HEK-293 cells assessed as inhibition in serotonin-induced increase in cAMP level after 45 mins by HTRF assay; format: functional, cell-based, HEK293
How it was run: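 From the concentration–response curve, maximal inhibition (Imax) and IC50 were read, and the dissociation constant KB was calculated.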

[5] = target: Melatonin receptor (Homo sapiens) (UniProt P48039+P49286); assay: Displacement of [125I]-2-iodomelatonin from MT1 (unknown origin) at 1 uM after 60 mins; format: protein assay
How it was run: (§2)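 Single test concentration of 1 μM; percent displacement of the respective radioligand binding at each target.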

[6] = target: T2, 5-hydroxytryptamine receptor 7; assay: Agonist activity at human 5-HT7 expressed in HEK-293 cells assessed as increase in cAMP level after 45 mins by HTRF assay; format: functional, cell-based, HEK293
[7] = target: 5-hydroxytryptamine receptor 2A (Homo sapiens) (UniProt P28223); assay: Displacement of [3H]ketanserin from 5-HT2A (unknown origin) at 1 uM after 60 mins; how it was run: as §2
Mus musculus [8] = assay: Inhibition of 8-OH-DPAT-induced hypothermia in C57BL/6J mouse assessed as reduction in core body temperature at 1 mg/kg, ip administered 30 mins prior challenge as single dose; format: functional, organism-based; set-up: dose 1 mg/kg; how it was run: as §1
Mus musculus [9] = assay: Antidepressant activity in C57BL/6J mouse assessed as decrease in the immobility at 10 mg/kg, ip administered as single dose measured for last 4 mins of test by tail suspension method relative to vehicle-treated control; format: functional, organism-based; set-up: dose 10 mg/kg
[10] = target: Sodium-dependent serotonin transporter (Homo sapiens) (UniProt P31645); assay: Displacement of [3H]imipramine from 5-HT transporter (unknown origin) at 1 uM after 60 mins; how it was run: as §2
Mus musculus [11] = assay: Antidepressant activity in C57BL/6J mouse assessed as decrease in the immobility at 1 mg/kg, ip administered as single dose measured for last 4 mins of test by forced swim test relative to vehicle-treated control; format: functional, organism-based; set-up: dose 1 mg/kg
How it was run: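 Male and female C57BL/6J mice, 8−12 weeks, group housed; single ip injection, 0.9% saline vehicle; start 9:00 h. Mouse placed 6 min in clear cylinder (16 cm diameter, 25 cm high) holding 10 cm of 25 °C water, replaced between animals; trained observer scored immobility (no movement beyond keeping head above surface) over last 4 min. N = 7−9/group; Student's two-tailed unpaired t test.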

[12] = target: T3, Corticotropin-releasing factor receptor 1 (Homo sapiens) (UniProt P34998); assay: Displacement of [125I]sauvagine from CRF1 (unknown origin) at 1 uM after 120 mins; how it was run: as §2
T3 sequence (whole entry): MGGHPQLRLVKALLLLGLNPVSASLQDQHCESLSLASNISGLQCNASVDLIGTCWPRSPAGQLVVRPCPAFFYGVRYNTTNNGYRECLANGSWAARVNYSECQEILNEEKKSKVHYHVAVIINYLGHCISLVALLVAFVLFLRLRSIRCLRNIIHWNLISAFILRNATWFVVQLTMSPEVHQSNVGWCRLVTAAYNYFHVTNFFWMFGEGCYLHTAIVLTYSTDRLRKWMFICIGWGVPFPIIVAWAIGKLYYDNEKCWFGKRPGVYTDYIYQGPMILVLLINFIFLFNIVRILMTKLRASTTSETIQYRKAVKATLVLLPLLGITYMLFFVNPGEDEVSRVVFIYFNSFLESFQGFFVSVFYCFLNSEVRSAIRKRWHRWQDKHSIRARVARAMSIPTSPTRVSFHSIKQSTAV

Mus musculus [13] = assay: Antidepressant activity in C57BL/6J mouse assessed as decrease in the immobility at 1 mg/kg, ip administered as single dose measured for last 4 mins of test by tail suspension method relative to vehicle-treated control; format: functional, organism-based; set-up: dose 1 mg/kg

T2 sequence (P34969 whole entry): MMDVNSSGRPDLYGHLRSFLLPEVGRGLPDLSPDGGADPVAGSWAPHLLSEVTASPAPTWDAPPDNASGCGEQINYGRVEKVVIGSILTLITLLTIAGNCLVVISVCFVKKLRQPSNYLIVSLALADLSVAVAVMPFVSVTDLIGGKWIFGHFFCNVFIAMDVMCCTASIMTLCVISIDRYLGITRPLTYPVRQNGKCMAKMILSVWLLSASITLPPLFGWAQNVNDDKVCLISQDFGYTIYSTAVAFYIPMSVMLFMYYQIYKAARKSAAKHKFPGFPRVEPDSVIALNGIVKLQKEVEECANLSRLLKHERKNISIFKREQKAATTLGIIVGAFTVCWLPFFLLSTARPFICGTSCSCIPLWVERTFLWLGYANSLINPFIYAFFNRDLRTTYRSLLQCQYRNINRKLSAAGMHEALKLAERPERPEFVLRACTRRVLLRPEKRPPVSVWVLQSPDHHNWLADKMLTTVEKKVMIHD
Sequence of Sodium-dependent serotonin transporter (Homo sapiens) (P31645 whole entry, looked up): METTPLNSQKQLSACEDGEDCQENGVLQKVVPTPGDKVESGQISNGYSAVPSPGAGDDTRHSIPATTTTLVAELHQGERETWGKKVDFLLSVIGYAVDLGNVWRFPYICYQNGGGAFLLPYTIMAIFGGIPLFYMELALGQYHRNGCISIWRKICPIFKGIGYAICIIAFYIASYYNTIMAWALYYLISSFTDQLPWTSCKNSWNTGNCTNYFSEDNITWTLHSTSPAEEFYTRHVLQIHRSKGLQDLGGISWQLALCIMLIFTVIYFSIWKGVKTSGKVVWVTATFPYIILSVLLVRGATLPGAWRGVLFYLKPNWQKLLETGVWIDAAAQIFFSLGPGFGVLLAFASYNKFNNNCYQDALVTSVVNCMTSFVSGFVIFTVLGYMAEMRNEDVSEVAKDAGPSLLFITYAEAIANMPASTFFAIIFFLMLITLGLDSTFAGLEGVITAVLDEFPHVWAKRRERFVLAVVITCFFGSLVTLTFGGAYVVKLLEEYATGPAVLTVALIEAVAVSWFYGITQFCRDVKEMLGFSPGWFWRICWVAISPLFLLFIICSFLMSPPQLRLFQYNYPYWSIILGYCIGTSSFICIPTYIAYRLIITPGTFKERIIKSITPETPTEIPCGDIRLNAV
Sequence of 5-hydroxytryptamine receptor 2A (Homo sapiens) (P28223 whole entry): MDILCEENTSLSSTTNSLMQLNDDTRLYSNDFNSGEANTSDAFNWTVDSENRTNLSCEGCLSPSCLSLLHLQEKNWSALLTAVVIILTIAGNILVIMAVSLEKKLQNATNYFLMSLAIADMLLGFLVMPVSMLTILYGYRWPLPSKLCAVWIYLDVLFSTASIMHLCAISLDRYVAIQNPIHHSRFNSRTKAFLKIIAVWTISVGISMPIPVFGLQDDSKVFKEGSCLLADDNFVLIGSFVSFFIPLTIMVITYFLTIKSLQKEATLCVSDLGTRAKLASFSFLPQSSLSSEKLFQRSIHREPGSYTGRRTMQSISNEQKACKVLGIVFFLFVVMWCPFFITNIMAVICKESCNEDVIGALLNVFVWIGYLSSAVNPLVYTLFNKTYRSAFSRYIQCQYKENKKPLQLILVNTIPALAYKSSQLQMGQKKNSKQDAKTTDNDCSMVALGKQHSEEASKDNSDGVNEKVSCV

Structure (SMILES) | Ki [1] | Ki [2] | IC50 [4] | other results
O=C1Cc2ccccc2N1CCCCCN1CCc2ccccc2C1 | 523 nM | 28 nM | – | –
O=C1Cc2ccccc2N1CC/C=C/CCN1CCc2ccccc2C1 | > 1000 nM | 0.7 nM | 2200 nM | Activity (Mus musculus [3]): inactive; inhibition [5]: -4%; EC50 [6]: 230 nM; inhibition [7]: 15%; inhibition (Mus musculus [8]): Active; Activity (Mus musculus [9]): inactive; inhibition [10]: 14%; Activity (Mus musculus [11]): Active; inhibition [12]: -10%; Activity (Mus musculus [13]): Active
CN1C[C@@H](NS(=O)(=O)N(C)C)C[C@@H]2c3cccc4c3c(cn4C)C[C@H]21 [MESULERGINE] | – | – | 290 nM | –
O=C1Cc2ccccc2N1CC/C=C/CCN1CC[C@H]2CCCC[C@@H]2C1 (racemic) | > 1000 nM | 2.7 nM | 2300 nM | EC50 [6]: 60 nM
O=C1Cc2ccccc2N1CCCCCCCN1CC[C@H]2CCCC[C@@H]2C1 (racemic) | > 1000 nM | 62 nM | – | –
O=C1Cc2ccccc2N1CCCCCN1CC[C@H]2CCCC[C@@H]2C1 (racemic) | 491 nM | 41 nM | – | –
O=C1Cc2ccccc2N1CCCCCCCN1CCc2ccccc2C1 | > 1000 nM | 36 nM | – | –
O=C1Cc2ccccc2N1CCCCN1CC[C@H]2CCCC[C@@H]2C1 (racemic) | 470 nM | 29 nM | – | –
O=C1Cc2ccccc2N1CCCCCCN1CCc2ccccc2C1 | 576 nM | 24 nM | – | –
